Test results reported in ChEMBL document CHEMBL1148485, “Synthesis and biological evaluation of new selective cytotoxic cyclolignans derived from podophyllotoxin” (J Med Chem, 2004).

What was measured:
[1] = Selectivity index is the ratio of IC50 of P-388 cell line to that of HT-29; type: functional
HT-29 = assay: In vitro cytotoxicity against HT-29 (human colon carcinoma) cell line.; type: functional, cell-based
A549 = assay: In vitro cytotoxicity against A-549 (human lung carcinoma) cell line.; type: functional, cell-based
P388 = assay: Tested in vitro for antineoplastic activity against P-388 (lymphoid neoplasm from DBA/2 mouse) tumor cell line; type: functional, cell-based
In short: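 P-388 cells seeded at 1 × 10^4 cells/well in MEM–10% FCS containing graded compound concentrations. Incubated 4 days at 37 °C, 10% CO2, 98% humidity. Inhibition scored by inverted microscopy against untreated controls, which were kept in exponential growth. Mean of duplicate wells.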

SK-MEL-28 = assay: Tested in vitro for antineoplastic activity against MEL-28 (human melanoma) tumor cell line; type: functional, cell-based
In short: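 MEL-28 cells seeded at 2 × 10^4 cells/well in MEM–10% FCS containing graded compound concentrations. Incubated 4 days at 37 °C, 10% CO2, 98% humidity. Stained with crystal violet and inhibition judged against untreated controls, which were kept in exponential growth. Mean of duplicate wells.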

HeLa [2] = assay: Tested for effect of compound on S cell cycle phase and apoptosis in HeLa cells at a dose of 10E-7 for 48 hr; type: functional, Homo sapiens
In short: (§1)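 HeLa cells grown in DMEM with 10% heat-inactivated FCS, 2 mM L-glutamine, penicillin and gentamicin at 37 °C, 5% CO2. Exposed to compound at 10^-6 to 10^-8 M for 24, 48 or 72 h, untreated controls run in parallel. (3-5) × 10^5 cells fixed overnight in 70% ethanol at 4 °C, then RNase A plus propidium iodide. Phase fractions measured by flow cytometry, with sub-G1 (hypodiploid) cells counted as apoptotic. Three independent experiments.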

HeLa [3] = assay: Tested for effect of compound on G0/G1 cell cycle phase and apoptosis in HeLa cells at a dose of 10E-8 for 24 hr; type: functional, Homo sapiens
In short: (§2)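 HeLa cells were grown in DMEM with 10% heat-inactivated FCS and 2 mM L-glutamine at 37 °C in 5% CO2. They were exposed to 10^-6 to 10^-8 M for 24, 48 or 72 h. Then (3-5)×10^5 cells were fixed overnight in 70% ethanol at 4 °C, PBS-washed, and given 1 mg/mL RNase A plus 20 µg/mL propidium iodide for 1 h at room temperature. DNA content was read by flow cytometry. Sub-G1 (hypodiploid) % counted as apoptotic. Untreated controls were run in parallel. Representative of three independent experiments.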

HeLa [4] = assay: Tested for effect of compound on G0/G1 cell cycle phase and apoptosis in HeLa cells at a dose of 10E-6 for 24 hr; type: functional, Homo sapiens; in short: as §2
HeLa [5] = assay: Tested for effect of compound on G2/M cell cycle phase and apoptosis in HeLa cells at a dose of 10E-8 for 24 hr; type: functional, Homo sapiens; in short: as §1
HeLa [6] = assay: Tested for effect of compound on G0/G1 cell cycle phase and apoptosis in HeLa cells at a dose of 10E-7 for 24 hr; type: functional, Homo sapiens; in short: as §2
HeLa [7] = assay: Tested for effect of compound on G0/G1 cell cycle phase and apoptosis in HeLa cells at a dose of 10E-7 for 72 hr; type: functional, Homo sapiens; in short: as §2
HeLa [8] = assay: Tested for effect of compound on S cell cycle phase and apoptosis in HeLa cells at a dose of 10E-7 for 72 hr; type: functional, Homo sapiens; in short: as §1
HeLa [9] = assay: Tested for effect of compound on Sub-G1 cell cycle phase and apoptosis in HeLa cells at a dose of 10E-6 for 48 hr; type: functional, Homo sapiens; in short: as §1
HeLa [10] = assay: Tested for effect of compound on G2/M cell cycle phase and apoptosis in HeLa cells at a dose of 10E-8 for 48 hr; type: functional, Homo sapiens; in short: as §1
HeLa [11] = assay: Tested for effect of compound on G0/G1 cell cycle phase and apoptosis in HeLa cells at a dose of 10E-8 for 48 hr; type: functional, Homo sapiens; in short: as §2
HeLa [12] = assay: Tested for effect of compound on Sub-G1 cell cycle phase and apoptosis in HeLa cells at a dose of 10E-8 for 72 hr; type: functional, Homo sapiens; in short: as §1
HeLa [13] = assay: Tested for effect of compound on S cell cycle phase and apoptosis in HeLa cells at a dose of 10E-7 for 24 hr; type: functional, Homo sapiens; in short: as §1
HeLa [14] = assay: Tested for effect of compound on G2/M cell cycle phase and apoptosis in HeLa cells at a dose of 10E-6 for 72 hr; type: functional, Homo sapiens; in short: as §1
HeLa [15] = assay: Tested for effect of compound on Sub-G1 cell cycle phase and apoptosis in HeLa cells at a dose of 10E-6 for 24 hr; type: functional, Homo sapiens; in short: as §1
HeLa [16] = assay: Tested for effect of compound on G0/G1 cell cycle phase and apoptosis in HeLa cells at a dose of 10E-6 for 72 hr; type: functional, Homo sapiens; in short: as §2
HeLa [17] = assay: Tested for effect of compound on Sub-G1 cell cycle phase and apoptosis in HeLa cells at a dose of 10E-6 for 72 hr; type: functional, Homo sapiens; in short: as §1
HeLa [18] = assay: Tested for effect of compound on Sub-G1 cell cycle phase and apoptosis in HeLa cells at a dose of 10E-7 for 48 hr; type: functional, Homo sapiens; in short: as §1
HeLa [19] = assay: Tested for effect of compound on G0/G1 cell cycle phase and apoptosis in HeLa cells at a dose of 10E-6 for 48 hr; type: functional, Homo sapiens; in short: as §2
HeLa [20] = assay: Tested for effect of compound on S cell cycle phase and apoptosis in HeLa cells at a dose of 10E-6 for 24 hr; type: functional, Homo sapiens; in short: as §1
HeLa [21] = assay: Tested for effect of compound on G0/G1 cell cycle phase and apoptosis in HeLa cells at a dose of 10E-7 for 48 hr; type: functional, Homo sapiens; in short: as §2
HeLa [22] = assay: Tested for effect of compound on S cell cycle phase and apoptosis in HeLa cells at a dose of 10E-8 for 48 hr; type: functional, Homo sapiens; in short: as §1
HeLa [23] = assay: Tested for effect of compound on G2/M cell cycle phase and apoptosis in HeLa cells at a dose of 10E-6 for 48 hr; type: functional, Homo sapiens; in short: as §2
HeLa [24] = assay: Tested for effect of compound on G2/M cell cycle phase and apoptosis in HeLa cells at a dose of 10E-7 for 24 hr; type: functional, Homo sapiens; in short: as §1
HeLa [25] = assay: Tested for effect of compound on G2/M cell cycle phase and apoptosis in HeLa cells at a dose of 10E-7 for 72 hr; type: functional, Homo sapiens; in short: as §1
HeLa [26] = assay: Tested for effect of compound on S cell cycle phase and apoptosis in HeLa cells at a dose of 10E-8 for 72 hr; type: functional, Homo sapiens; in short: as §1
HeLa [27] = assay: Tested for effect of compound on S cell cycle phase and apoptosis in HeLa cells at a dose of 10E-6 for 72 hr; type: functional, Homo sapiens; in short: as §1
HeLa [28] = assay: Tested for effect of compound on G2/M cell cycle phase and apoptosis in HeLa cells at a dose of 10E-7 for 48 hr; type: functional, Homo sapiens; in short: as §1
HeLa [29] = assay: Tested for effect of compound on Sub-G1 cell cycle phase and apoptosis in HeLa cells at a dose of 10E-8 for 48 hr; type: functional, Homo sapiens; in short: as §1
HeLa [30] = assay: Tested for effect of compound on Sub-G1 cell cycle phase and apoptosis in HeLa cells at a dose of 10E-7 for 24 hr; type: functional, Homo sapiens; in short: as §1
HeLa [31] = assay: Tested for effect of compound on G2/M cell cycle phase and apoptosis in HeLa cells at a dose of 10E-6 for 24 hr; type: functional, Homo sapiens; in short: as §2
HeLa [32] = assay: Tested for effect of compound on G2/M cell cycle phase and apoptosis in HeLa cells at a dose of 10E-8 for 72 hr; type: functional, Homo sapiens; in short: as §1
HeLa [33] = assay: Tested for effect of compound on Sub-G1 cell cycle phase and apoptosis in HeLa cells at a dose of 10E-7 for 72 hr; type: functional, Homo sapiens; in short: as §1
HeLa [34] = assay: Tested for effect of compound on G0/G1 cell cycle phase and apoptosis in HeLa cells at a dose of 10E-8 for 72 hr; type: functional, Homo sapiens; in short: as §2
HeLa [35] = assay: Tested for effect of compound on S cell cycle phase and apoptosis in HeLa cells at a dose of 10E-6 for 48 hr; type: functional, Homo sapiens; in short: as §1
HeLa [36] = assay: Tested for effect of compound on S cell cycle phase and apoptosis in HeLa cells at a dose of 10E-8 for 24 hr; type: functional, Homo sapiens; in short: as §1
HeLa [37] = assay: Tested for effect of compound on Sub-G1 cell cycle phase and apoptosis in HeLa cells at a dose of 10E-8 for 24 hr; type: functional, Homo sapiens; in short: as §1

COC(=O)[C@@H]1C(/C=N/c2cncnc2N)=Cc2cc3c(cc2C1c1cc(OC)c(OC)c(OC)c1)OCO3 (stereo partly specified)
Selectivity index [1]: 83 | IC50 (HT-29; Homo sapiens, HT-29): 0.023 µM | IC50 (A549; Homo sapiens, A549): 0.023 µM | IC50 (P388): 1.9 µM | IC50 (SK-MEL-28): 1 µM

CC/N=C/C1=Cc2cc3c(cc2[C@@H](c2cc(OC)c(OC)c(OC)c2)[C@@H]1C(=O)OC)OCO3 (stereo in doubt; 5)
Selectivity index [1]: 500 | IC50 (HT-29; ht-29): 0.0022 µM | IC50 (A549; a549): 0.022 µM | IC50 (P388): 1.1 µM | IC50 (SK-MEL-28): 0.022 µM

COC(=O)[C@@H]1C(/C=N/c2ccccc2O)=Cc2cc3c(cc2C1c1cc(OC)c(OC)c(OC)c1)OCO3 (stereo partly specified)
IC50 (HT-29; Homo sapiens, HT-29): 0.97 µM | IC50 (A549; Homo sapiens, A549): > 9.7 µM | IC50 (SK-MEL-28): > 9.7 µM

CCCCCC/N=C/C1=Cc2cc3c(cc2C(c2cc(OC)c(OC)c(OC)c2)[C@@H]1C(=O)OC)OCO3 (stereo partly specified)
Selectivity index [1]: 100 | IC50 (HT-29; Homo sapiens, HT-29): 0.02 µM | IC50 (A549; Homo sapiens, A549): 0.2 µM | IC50 (P388): 2 µM | IC50 (SK-MEL-28): 0.49 µM

COC(=O)[C@@H]1C(/C=N/c2ccc(OC)cc2)=Cc2cc3c(cc2C1c1cc(OC)c(OC)c(OC)c1)OCO3 (stereo partly specified)
Activity (HeLa [2]): 6.2% | Activity (HeLa [3]): 55.1% | Activity (HeLa [4]): 2% | Activity (HeLa [5]): 28.2% | Activity (HeLa [6]): 33.5% | Activity (HeLa [7]): 35.1% | Selectivity index [1]: 100 | IC50 (HT-29; Homo sapiens, HT-29): 0.0094 µM | Activity (HeLa [8]): 13.6% | Activity (HeLa [9]): 25.3% | Activity (HeLa [10]): 25.5% | IC50 (A549; Homo sapiens, A549): 0.094 µM | Activity (HeLa [11]): 57.5% | Activity (HeLa [12]): 2.7% | Activity (HeLa [13]): 18.8% | Activity (HeLa [14]): 10.4% | Activity (HeLa [15]): 1.9% | Activity (HeLa [16]): 19.4% | Activity (HeLa [17]): 49.4% | Activity (HeLa [18]): 5.2% | Activity (HeLa [19]): 20.9% | Activity (HeLa [20]): 5.3% | Activity (HeLa [21]): 7.7% | Activity (HeLa [22]): 15.1% | Activity (HeLa [23]): 47.8% | Activity (HeLa [24]): 46.1% | Activity (HeLa [25]): 24.2% | Activity (HeLa [26]): 11.4% | IC50 (P388): 0.94 µM | Activity (HeLa [27]): 20.8% | Activity (HeLa [28]): 80.9% | Activity (HeLa [29]): 1.9% | Activity (HeLa [30]): 1.6% | Activity (HeLa [31]): 90.8% | Activity (HeLa [32]): 26.6% | Activity (HeLa [33]): 27.1% | Activity (HeLa [34]): 59.3% | Activity (HeLa [35]): 6% | Activity (HeLa [36]): 15.3% | Activity (HeLa [37]): 1.4%

CC/N=C/C1=Cc2c(cc3c(c2OC)OCO3)C(c2cc(OC)c(OC)c(OC)c2)[C@@H]1C(=O)OC (stereo partly specified)
IC50 (HT-29; Homo sapiens, HT-29): 0.1 µM | IC50 (A549; Homo sapiens, A549): > 10 µM | IC50 (SK-MEL-28): 1 µM

COC(=O)[C@@H]1C(/C=N/C2CCCCC2)=Cc2cc3c(cc2C1c1cc(OC)c(OC)c(OC)c1)OCO3 (stereo partly specified)
Selectivity index [1]: 80 | IC50 (HT-29; Homo sapiens, HT-29): 0.025 µM | IC50 (A549; Homo sapiens, A549): 0.25 µM | IC50 (P388): 2 µM | IC50 (SK-MEL-28): 0.49 µM
